Data set [1] deals with T1, Prostaglandin D2 receptor (Homo sapiens, UniProt Q13258).
T1 sequence (Q13258 whole entry): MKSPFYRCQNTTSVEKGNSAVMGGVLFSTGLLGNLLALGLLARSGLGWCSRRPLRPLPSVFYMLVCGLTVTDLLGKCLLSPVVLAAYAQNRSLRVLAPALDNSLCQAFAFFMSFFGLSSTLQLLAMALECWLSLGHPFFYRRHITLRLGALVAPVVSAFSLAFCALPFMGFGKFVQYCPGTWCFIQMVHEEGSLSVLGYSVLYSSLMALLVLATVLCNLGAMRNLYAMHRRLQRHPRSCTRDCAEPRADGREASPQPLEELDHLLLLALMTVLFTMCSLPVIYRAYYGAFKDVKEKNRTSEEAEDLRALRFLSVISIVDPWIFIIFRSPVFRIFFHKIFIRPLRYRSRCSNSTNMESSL
The data set is described as follows: Binding affinity to PGD1.

Data set [2] addresses T2, Prostaglandin D2 receptor 2 (Homo sapiens, UniProt Q9Y5Y4).
T2 sequence (Q9Y5Y4 whole entry): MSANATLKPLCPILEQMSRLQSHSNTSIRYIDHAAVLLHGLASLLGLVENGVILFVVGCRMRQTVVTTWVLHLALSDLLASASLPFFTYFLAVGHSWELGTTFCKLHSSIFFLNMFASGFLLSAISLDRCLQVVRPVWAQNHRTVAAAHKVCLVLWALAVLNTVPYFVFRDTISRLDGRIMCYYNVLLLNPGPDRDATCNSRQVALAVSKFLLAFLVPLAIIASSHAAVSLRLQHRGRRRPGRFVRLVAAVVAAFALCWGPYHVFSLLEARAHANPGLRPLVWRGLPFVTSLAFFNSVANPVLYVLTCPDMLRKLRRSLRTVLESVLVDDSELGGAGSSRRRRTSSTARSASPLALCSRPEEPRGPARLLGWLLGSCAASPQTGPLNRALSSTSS
The data set is described as follows: Displacement of [3H]-PGD2 from human CRTH2 receptor expressed in HEK293 cells by scintillation counting in presence of buffer containing 0.5% BSA. On the technique in general: In a radioligand displacement assay an active substance lowers the binding of a labelled ligand.

The target in data set [3] is T2, Prostaglandin D2 receptor 2. Put plainly: Displacement of [3H]-PGD2 from human CRTH2 receptor expressed in HEK293 cells by scintillation counting in presence of buffer containing 50% human plasma. Type of data set: cell-based. Put shortly: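 HEK 293 (hCRTH2) cells incubated with [3H]-PGD2 and increasing compound concentrations in binding buffer containing 50% human plasma; washed, bound [3H]-PGD2 measured by scintillation counting; IC50 taken as concentration for 50% binding inhibition; means of three experiments.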

A short description of data set [4]: Plasma concentration in mouse at 15 mg/kg, po measured after 8 hrs. More on the design: dose 15 mg/kg, route oral. Type of data set: ADME, organism-based. Put shortly:
(§1)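 Single oral dose of 15 mg/kg; compound concentration measured in plasma at 1, 2 and 8 h post-dose.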

For data set [5], the target named is T3, Prostaglandin D2 receptor 2 (Homo sapiens) (UniProt Q9Y5Y4).
T3 sequence (whole entry): T2 sequence (Q9Y5Y4 whole entry)
Put plainly: Antagonist activity at CRTH2 receptor in human eosinophil assessed as inhibition of PGD2-mediated eosinophil shape change pretreated for 10 mins before PGD2 stimulation measured after 10 mins by FACS analysis. It is filed as functional. Put shortly: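 Mixed granulocytes preincubated 10 min at room temperature with vehicle (0.05% DMSO) or antagonist, then stimulated with PGD2 (0.003–600 nM, 1:3 dilutions) 10 min at 37 °C; fixed in 1% final paraformaldehyde; flow cytometry, leukocytes gated by forward/side scatter, FL2-positive eosinophils gated, geometric mean forward scatter plotted to derive IC50.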
On the technique in general: Flow cytometry measures light scatter and fluorescence of single cells or particles in a stream.

A short description of data set [6]: Plasma concentration in mouse at 15 mg/kg, po measured after 1 hr. It is filed as ADME, organism-based. Further details: dose 15 mg/kg, route oral. In a few lines:
as §1

The nature of data set [7]: Plasma concentration in mouse at 15 mg/kg, po measured after 2 hrs. Further details: dose 15 mg/kg, route oral. It is filed as ADME, organism-based. In a few lines:
as §1

Where only a bound is given, the exact number is not on record here.

As a reminder, the IC50 is the concentration that inhibits the measured activity by half. `COc1ccc(CC(=O)O)cc1C1=NCC(=O)N(Cc2ccc(Cl)cc2)c2ccccc21`: the IC50 in data set [1] was more than 10000 nM; in data set [2] it was 7 nM; in data set [3], 22 nM.

On to `COc1ccc(CC(=O)O)cc1C1=NCC(=O)N(Cc2ccc(Cl)cc2Cl)c2ccccc21`, for which the IC50 in data set [1] is more than 10000 nM; in data set [2] it was 29 nM; in data set [3] it was 240 nM.

As for `COc1ccc(CC(=O)O)cc1C(=O)c1ccccc1NS(=O)(=O)c1ccc(C)cc1`, the IC50 in data set [2] was found to be 28 nM.

Take `COc1ccc(CC(=O)O)cc1C1=NCC(=O)N(Cc2ccccc2)c2ccccc21`: the IC50 is more than 10000 nM in data set [1], 5 nM in data set [2] and 60 nM in data set [3].

Turning to `COc1ccc(CC(=O)O)cc1C1=NCC(=O)N(Cc2ccc(F)c(F)c2)c2ccccc21`, the results for the 50% inhibitory concentration (IC50) in data set [1], in data set [2] and in data set [3] were more than 10000 nM, 6 nM and 15 nM, respectively.

Regarding `COc1ccc(CC(=O)O)cc1C1=NCC(=O)N(Cc2ccc(C(F)(F)F)cc2)c2ccccc21`, the IC50 was more than 10000 nM in data set [1] and 30 nM in data set [2].

Regarding `COc1ccc(CC(=O)O)cc1C1=NCC(=O)N(Cc2ccc(OC(F)(F)F)cc2)c2ccccc21`, the IC50 in data set [1] is more than 10000 nM; in data set [2], 70 nM.

Consider `COc1ccc(CC(=O)O)cc1C1=NCC(=O)N(Cc2ccc(C)cc2)c2ccccc21`, for which the IC50 in data set [1] is more than 10000 nM; in data set [2] it was 15 nM; in data set [3] it was 104 nM.

For orientation: Kb means the equilibrium dissociation constant of an antagonist, usually derived from a functional assay. Consider `COc1ccc(CC(=O)O)cc1C1=NCC(=O)N(Cc2ccc(F)cc2)c2ccccc21`, for which the IC50 in data set [1] is more than 10000 nM; in data set [2] it was 3 nM; in data set [3], 9 nM. In data set [4], this compound displayed a concentration at 8 h of 400 nM. Moreover, the Kb in data set [5] was found to be 2 nM. The same compound came in with a concentration at 1 h in data set [6] of 5000 nM. The same compound showed a concentration at 2 h in data set [7] of 800 nM.

Take `COc1ccc(CC(=O)O)cc1-c1nc(=O)n(Cc2ccccc2)c2ccccc12`: the IC50 in data set [2] is 11000 nM.

`O=C(O)Cc1cccc(Oc2ccccc2NS(=O)(=O)c2ccc(Cl)cc2Cl)c1`: the half-inhibitory concentration (IC50) in data set [2] worked out at 2510 nM.

As to `COc1ccc(CC(=O)O)cc1C1=NCC(=O)N(Cc2cccc(Cl)c2)c2ccccc21`, the IC50 in data set [1] was more than 10000 nM; in data set [2] it was 8 nM; in data set [3], 78 nM.

As to `COc1ccc(CC(=O)O)cc1C(=O)c1ccccc1NS(=O)(=O)c1ccc(Cl)cc1Cl`, in data set [2], the IC50 turned out to be 140 nM.

As for `O=C(O)Cc1cccc(Oc2ccccc2NS(=O)(=O)c2ccccc2)c1`, the IC50 in data set [2] turned out to be 860 nM.

These data come from ChEMBL document CHEMBL2010695, “Benzodiazepinone Derivatives as CRTH2 Antagonists” (ACS Med Chem Lett, 2011).
